Test results from ChEMBL document CHEMBL3244193, “Design of species- or isozyme-specific enzyme inhibitors. 3. Species and isozymic differences between mammalian and bacterial adenylate kinases in substituent tolerance in an enzyme-substrate complex” (J Med Chem, 1979).

What was measured:
Escherichia coli [1] = assay: Activity of Escherichia coli adenylate kinase by Lineweaver-Burk plot analysis relative to ATP
How it was run: (§1)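 Substrate kinetics in a pyruvate kinase/lactate dehydrogenase-coupled assay: 0.1 M Tris-HCl pH 7.6, 2 mM MgSO4, 0.12 M KCl, 0.3 mM PEP, 0.38 mM NADH, 0.25 mM AMP. A340 change over 5 min at 23 °C. Derivatives screened first at ca. 0.8 mM. Five or more substrate levels; KM and Vmax (relative to ATP) taken from linear Lineweaver-Burk plots.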

Escherichia coli [2] = assay: Activity of Escherichia coli adenylate kinase by Lineweaver-Burk plot analysis; how it was run: as §1
[3] = system: CSc1nc2c(N)ncnc2n1[C@@H]1O[C@H](COP(=O)(O)OP(=O)(O)OP(=O)(O)O)[C@@H](O)[C@H]1O; assay: (§2) Activity of Sprague-Dawley rat liver adenylate kinase 2 by Lineweaver-Burk plot analysis relative to ATP; how it was run: as §1
[4] = system: Nc1ncnc2c1ncn2[C@@H]1O[C@H](COP(=O)(O)OP(=O)(O)OP(=O)(O)O)[C@@H](O)[C@H]1O; assay: as §2; how it was run: as §1
[5] = system: CCCSc1nc2c(N)ncnc2n1[C@@H]1O[C@H](COP(=O)(O)OP(=O)(O)OP(=O)(O)O)[C@@H](O)[C@H]1O; assay: as §2; how it was run: as §1
[6] = system: O=C(CI)NCCCCCNc1ncnc2c1ncn2[C@@H]1O[C@H](COP(=O)(O)OP(=O)(O)OP(=O)(O)O)[C@@H](O)[C@H]1O; assay: as §2; how it was run: as §1
[7] = system: CSc1nc2c(N)ncnc2n1[C@@H]1O[C@H](COP(=O)(O)OP(=O)(O)OP(=O)(O)O)[C@@H](O)[C@H]1O; assay: (§3) Activity of Sprague-Dawley rat liver adenylate kinase 2 by Lineweaver-Burk plot analysis; how it was run: as §1
[8] = system: Nc1ncnc2c1ncn2[C@@H]1O[C@H](COP(=O)(O)OP(=O)(O)OP(=O)(O)O)[C@@H](O)[C@H]1O; assay: as §3; how it was run: as §1
[9] = system: CCCSc1nc2c(N)ncnc2n1[C@@H]1O[C@H](COP(=O)(O)OP(=O)(O)OP(=O)(O)O)[C@@H](O)[C@H]1O; assay: as §3; how it was run: as §1
[10] = system: O=C(CI)NCCCCCNc1ncnc2c1ncn2[C@@H]1O[C@H](COP(=O)(O)OP(=O)(O)OP(=O)(O)O)[C@@H](O)[C@H]1O; assay: as §3; how it was run: as §1

Question: Which Vmax (Escherichia coli [1]) does the source give for `Nc1ncnc2c1ncn2[C@@H]1O[C@H](COP(=O)(O)OP(=O)(O)OP(=O)(O)O)[C@@H](O)[C@H]1O` here?
Answer: 0.06%

Question: `O=C(CI)NCCCCNc1ncnc2c1ncn2[C@@H]1O[C@H](COP(=O)(O)OP(=O)(O)OP(=O)(O)O)[C@@H](O)[C@H]1O` was tested. Which Km (Escherichia coli [1]) did it give?
Answer: 2500 µM

Question: What about the Vmax (Escherichia coli [2]) of the same compound?
Answer: 0.12%

Question: “Adenylate kinase 2, mitochondrial (Rattus norvegicus) (from UniProt P29410)” was tested. Which Vmax [3] did it give?
Answer: 5%

Question: What about the Vmax [4] of the same compound?
Answer: 100%

Question: And the Vmax [5]?
Answer: 15.7%

Question: What about the Vmax [6] of the same compound?
Answer: 21%

Question: And the Km [7]?
Answer: 180 µM

Question: What about the Km [8] of the same compound?
Answer: 90 µM

Question: What about the Km [9] of the same compound?
Answer: 60 µM

Question: And the Km [10]?
Answer: 1000 µM
